Test [1] relates to Candida albicans. Put plainly: Antifungal activity against Candida albicans ATCC 90028. In kind it is functional.
Test [2] relates to Staphylococcus aureus. Kind of test: Antibacterial activity against Staphylococcus aureus ATCC 29213 treated for 24 hrs followed by compound treated at 2 to 16 times MIC measured after 24 hrs by micro dilution method. In kind it is functional. The settings on record: ATCC 29213, 24 h.
Test [3] deals with HL-60. Put plainly: Antiproliferative activity against human HL60 cells after 48 hrs by sulforhodamine B assay. In kind it is functional, cell-based. The conditions noted are these: HL-60, 48 h. The gist of the method:
(§1)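 Sulforhodamine B assay following NCI guidelines. Log-phase cells seeded at 10^4 cells/well and allowed to attach for 24 h at 37 °C, 5% CO2. Exposed 48 h to 1:10 serial dilutions, four replicate wells per condition. Fixed with 50% cold TCA for 1 h at 4 °C, stained, dye dissolved in tris buffer, OD read at 540 nm. Blank-subtracted growth expressed relative to untreated (100%) and reported as IC50.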
On the technique in general: Sulforhodamine B stains cellular protein and so reports cell mass.

The test system of test [4] is Enterococcus. Kind of test: Antibacterial activity against vancomycin-resistant Enterococcus treated for 24 hrs followed by compound treated at 2 to 16 times MIC measured after 24 hrs by micro dilution method. In kind it is functional. The gist of the method:
(§2)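 MBC taken from the same 24 h microdilution plates (Mueller Hinton broth, final inoculum 5 × 10^6 CFU mL-1, 37 °C). […] Spots were incubated 24 h and colonies counted. MBC is the lowest concentration giving a 3 log drop from the starting inoculum.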

Test [5] relates to PC-3. Put plainly: Antiproliferative activity against human PC3 cells after 48 hrs by sulforhodamine B assay. In kind it is functional, cell-based. The settings on record: PC-3, 48 h. Put shortly: as §1
The subject of test [6] is MOLT-4. Put plainly: Antiproliferative activity against human MOLT4 cells after 48 hrs by sulforhodamine B assay. The conditions noted are these: MOLT-4, 48 h. In kind it is functional, cell-based. The gist of the method:
as §1

Test [7] has as its system Aspergillus fumigatus. Kind of test: Antifungal activity against Aspergillus fumigatus LSI-II. In kind it is functional.
The subject of test [8] is Enterococcus. Put plainly: Antibacterial activity against vancomycin-resistant Enterococcus after 24 hrs by micro dilution method. In kind it is functional. The gist of the method:
(§3)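 Broth microdilution in Mueller Hinton broth, two-fold serial dilutions, final 0.25 to 256 µg mL-1. Inoculum from 24 h culture in saline, set to 0.5 McFarland, diluted to a final 5 × 10^6 CFU mL-1. Plates held at 37 °C for 24 h and read by eye. MIC is the lowest concentration with no turbidity.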

The subject of test [9] is Staphylococcus aureus. Put plainly: Antibacterial activity against methicillin-resistant Staphylococcus aureus 15187 treated for 24 hrs followed by compound treated at 2 to 16 times MIC measured after 24 hrs by micro dilution method. In kind it is functional. The conditions noted are these: Staphylococcus aureus, 15187, 24 h. Put shortly:
as §2

Test [10] concerns Staphylococcus aureus. Kind of test: Antibacterial activity against methicillin-resistant Staphylococcus aureus 15187 after 24 hrs by micro dilution method. In kind it is functional. The settings on record: Staphylococcus aureus, 15187, 24 h. Put shortly:
as §3

For test [11], the system named is Staphylococcus aureus. Kind of test: Antibacterial activity against Staphylococcus aureus ATCC 29213 after 24 hrs by micro dilution method. In kind it is functional. The settings on record: ATCC 29213, 24 h. The gist of the method:
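Broth microdilution in Mueller Hinton broth. Inoculum from a 24 h culture in saline, set to 0.5 McFarland and diluted to a final 5 × 10^6 CFU mL-1. Two-fold serial dilutions, final 0.25–256 µg mL-1. Incubated 37 °C for 24 h and read visually. MIC is the lowest concentration with no turbidity.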

Structures are written as SMILES. Values after ≈ are worked out from the molar mass of the structure shown. Active and inactive are the calls of the source. The calls are words filed in the database; no cut-off is given here. A value given as a limit tells only on which side of the number the result lay.

Consider 16 compounds from ChEMBL document CHEMBL1955787, “Design and synthesis of novel magnolol derivatives as potential antimicrobial and antiproliferative compounds” (Eur J Med Chem, 2012).

One may read the MIC as the lowest concentration that inhibits growth of the organism. The term MBC denotes the lowest tested concentration that kills the bacteria rather than only halting them. One may read the IC50 as the midpoint of a concentration-inhibition curve. As for `C=CCc1cc(O)c(O)c(-c2cc(CC=C)cc(O)c2O)c1`, the MIC was determined as 128 µg/mL (≈ 429 µM) in [1]; 64 µg/mL (≈ 215 µM) in test [7]; 16 µg/mL (≈ 53.6 µM) in [8]; 16 µg/mL (≈ 53.6 µM) in test [10]; 8 µg/mL (≈ 26.8 µM) in test [11]. Also, the figures for the MBC in test [2], in test [4] and in [9] were 8 µg/mL (≈ 26.8 µM), 32 µg/mL (≈ 107 µM) and 16 µg/mL (≈ 53.6 µM), respectively. Moreover, the IC50 in [3], in [5] and in [6] was more than 100 µM throughout.

Turning to `CCCc1cc(I)c(O)c(-c2cc(CCC)cc(I)c2O)c1`, the MIC result in test [1] and in [7] was “inactive” throughout. In addition, the MBC in test [2], in test [4] and in test [9] was 64 µg/mL (≈ 123 µM) each time. For the same compound, the half-inhibitory concentration (IC50) in test [3] worked out at 7 µM; in test [5], 7 µM; in [6] it was 18 µM. Moreover, the MIC in test [8], in test [10] and in test [11] was 64 µg/mL (≈ 123 µM) each time.

On to `CC[C@H]1OC(=O)[C@H](C)[C@@H](O[C@H]2C[C@@](C)(OC)[C@@H](O)[C@H](C)O2)[C@H](C)[C@@H](O[C@@H]2O[C@H](C)C[C@H](N(C)C)[C@H]2O)[C@](C)(O)C[C@@H](C)C(=O)[C@H](C)[C@@H](O)[C@]1(C)O` [ERYTHROMYCIN], for which the figures for the MBC in test [2], in test [4] and in [9] were 1 µg/mL (≈ 1.36 µM), 64 µg/mL (≈ 87.2 µM) and 64 µg/mL (≈ 87.2 µM), respectively. For the same compound, the MIC in test [8] was determined as 64 µg/mL (≈ 87.2 µM); in [10], 64 µg/mL (≈ 87.2 µM); in test [11], 0.5 µg/mL (≈ 0.681 µM).

Turning to `CCCc1ccc(O)c(-c2cc(CCC)cc(I)c2O)c1`, the MIC result in test [1] and in test [7] was “inactive” in each case. Also, the MBC in test [2], in [4] and in [9] was more than 256 µg/mL throughout. The values for the IC50 in test [3], in test [5] and in test [6] were 45 µM, 63 µM and 60 µM, respectively. Further, the MIC in [8], in test [10] and in test [11] was more than 256 µg/mL in each case.

As to `CCCCc1ccc(O)c(-c2cc(CCCC)cc(I)c2O)c1`, the MIC entry in test [1] and in test [7] was “inactive” each time. For the same compound, the MBC in test [2], in test [4] and in test [9] was more than 256 µg/mL in each case. The IC50 in [3] is 50 µM; in test [5], 60 µM; in [6], 66 µM. For the same compound, the MIC in [8], in test [10] and in test [11] was more than 256 µg/mL each time.

On to `CCCc1cc(Cl)c(O)c(-c2cc(CCC)cc(Cl)c2O)c1`, for which the MIC result in [1] and in [7] was “inactive” throughout. In addition, the MBC in test [2] was 4 µg/mL (≈ 11.8 µM); in test [4], 8 µg/mL (≈ 23.6 µM); in [9], 4 µg/mL (≈ 11.8 µM). The concentration for half-maximal inhibition (IC50) in test [3], in test [5] and in test [6] was more than 100 µM each time. Moreover, the MIC in test [8] was determined as 8 µg/mL (≈ 23.6 µM); in [10], 4 µg/mL (≈ 11.8 µM); in test [11], 4 µg/mL (≈ 11.8 µM).

`CCCCc1ccc(O)c(-c2cc(CCCC)cc(Br)c2O)c1`: the MIC entry in test [1] and in test [7] was “inactive” each time. Further, the results for the MBC in [2], in [4] and in test [9] were 2 µg/mL (≈ 5.3 µM), 2 µg/mL (≈ 5.3 µM) and 1 µg/mL (≈ 2.65 µM), respectively. Also, the IC50 stood at 25 µM in [3], 74 µM in [5] and 35 µM in test [6]. The MIC in test [8] amounted to 1 µg/mL (≈ 2.65 µM); in test [10], 1 µg/mL (≈ 2.65 µM); in [11], 2 µg/mL (≈ 5.3 µM).

In the case of `C=CCc1ccc(O)c(-c2cc(CC=C)ccc2O)c1` [MAGNOLOL], the MBC in [2], in [4] and in test [9] was 32 µg/mL (≈ 120 µM) each time. For the same compound, the IC50 in [3] is 48 µM; in test [5], 62 µM; in [6], 58 µM. Moreover, the MIC in test [8] was found to be 32 µg/mL (≈ 120 µM); in [10] it was 32 µg/mL (≈ 120 µM); in test [11] it was 16 µg/mL (≈ 60.1 µM).

`CCCc1ccc(O)c(-c2cc(CCC)cc(Br)c2O)c1`: the MIC entry in test [1] and in [7] was “inactive” throughout. Besides, the MBC in test [2] turned out to be 8 µg/mL (≈ 22.9 µM); in test [4], 32 µg/mL (≈ 91.6 µM); in test [9], 16 µg/mL (≈ 45.8 µM). Moreover, the IC50 in test [3], in test [5] and in test [6] was more than 100 µM each time. Further, the minimum inhibitory concentration (MIC) in test [8] stood at 16 µg/mL (≈ 45.8 µM); in test [10] it was 16 µg/mL (≈ 45.8 µM); in [11] it was 8 µg/mL (≈ 22.9 µM).

Consider `CCCCc1cc(Br)c(O)c(-c2cc(CCCC)cc(Br)c2O)c1`, for which the MIC result in test [1] and in [7] was “inactive” each time. The MBC was 8 µg/mL (≈ 17.5 µM) in [2], 16 µg/mL (≈ 35.1 µM) in [4] and 8 µg/mL (≈ 17.5 µM) in test [9]. Also, the IC50 in [3], in test [5] and in test [6] was more than 100 µM each time. For the same compound, the MIC in [8], in test [10] and in [11] was 8 µg/mL (≈ 17.5 µM) in each case.

Consider `CCCc1cc(Br)c(O)c(-c2cc(CCC)cc(Br)c2O)c1`, for which the MIC entry in test [1] and in [7] was “inactive” in each case. Besides, the figures for the MBC in test [2], in test [4] and in test [9] were 4 µg/mL (≈ 9.34 µM), 8 µg/mL (≈ 18.7 µM) and 4 µg/mL (≈ 9.34 µM), respectively. Moreover, the 50% inhibitory concentration (IC50) in test [3] was found to be 30 µM; in test [5], 95 µM; in [6], 55 µM. For the same compound, the MIC in test [8], in test [10] and in test [11] was 4 µg/mL (≈ 9.34 µM) in each case.

Consider `O=c1[nH]cc(F)c(=O)[nH]1` [FLUOROURACIL], for which the IC50 in [3] stood at 266 µM; in test [5] it was 2.1 µM; in test [6] it was 3.2 µM.

As for `CCCCc1cc(Cl)c(O)c(-c2cc(CCCC)cc(Cl)c2O)c1`, the MIC entry in [1] and in test [7] was “inactive” each time. In addition, the MBC came out at 8 µg/mL (≈ 21.8 µM) in test [2], 16 µg/mL (≈ 43.6 µM) in test [4] and 8 µg/mL (≈ 21.8 µM) in test [9]. The IC50 in test [3] was 90 µM; in test [5], more than 100 µM; in test [6] it was more than 100 µM. Besides, the MIC in test [8], in test [10] and in [11] was 8 µg/mL (≈ 21.8 µM) in each case.

In the case of `O=C(O)c1cn(C2CC2)c2cc(N3CCNCC3)c(F)cc2c1=O` [CIPROFLOXACIN], the MBC in [2] stood at 0.5 µg/mL (≈ 1.51 µM); in [4], 64 µg/mL (≈ 193 µM); in test [9], 8 µg/mL (≈ 24.1 µM). Besides, the figures for the MIC in [8], in [10] and in test [11] were 32 µg/mL (≈ 96.6 µM), 8 µg/mL (≈ 24.1 µM) and 0.25 µg/mL (≈ 0.754 µM), respectively.

As to `C=CCc1cc(OC)c(O)c(-c2cc(CC=C)cc(OC)c2O)c1`, the MIC was 64 µg/mL (≈ 196 µM) in [1]; 32 µg/mL (≈ 98 µM) in test [7]; more than 256 µg/mL in test [8]; more than 256 µg/mL in test [10]; more than 256 µg/mL in [11]. Further, the MBC in test [2], in test [4] and in test [9] was more than 256 µg/mL in each case. In addition, the IC50 in test [3], in test [5] and in [6] was more than 100 µM each time.

Take `CCCCc1ccc(O)c(-c2cc(CCCC)cc(Cl)c2O)c1`: the MIC result in test [1] and in test [7] was “inactive” in each case. The MBC in [2], in test [4] and in test [9] was more than 256 µg/mL throughout. For the same compound, the IC50 in test [3], in test [5] and in test [6] was more than 100 µM in each case. For the same compound, the minimal inhibitory concentration (MIC) in test [8], in [10] and in test [11] was more than 256 µg/mL in each case.
